Assay results pooled from the literature.
Lines come from different studies, so protocols differ.
Target: Homeodomain-interacting protein kinase 3 (HIPK3, Homo sapiens, UniProt Q9H422)

Compound | effect on | method | concentration | remaining binding
C[C@@H](c1ccc(-n2cnc3c(N)ncnc32)cc1)N1CCc2nn(C)c(Cc3ccccc3)c2C1=O | binding | competition with immobilised ligand | 0.1 µM | 64%
CNC(=O)[C@@H]1CC[C@@H](n2c(-c3ccc4cnccc4c3)nc3ccc(C(=O)NCc4cccc(C(N)=O)c4)cc32)C1 | binding | competition with immobilised ligand | 1 µM | 100%
O=C(c1ccc(Nc2ncc(Cl)c(-c3ccc(Cl)s3)n2)cc1)N1CCC(N2CCCC2)CC1 | binding | competition with immobilised ligand | 1 µM | 3.5%
C[C@H]1CCN(c2nccc(-c3cnn4ncccc34)n2)C1 | binding | – | 1 µM | 61%
CCN1CCN(Cc2ccc(C(=O)Nc3ccc(C)c(Oc4ccc5c(c4)CC(=O)N5)c3)cc2C(F)(F)F)CC1 | binding | competition with immobilised ligand | 1 µM | 100%
Nc1ncc2c(n1)-c1c([nH]c3ccc(C#CC4CC4)cc13)CCCC2 | binding | competition with immobilised ligand | 1 µM | 78%
N[C@H]1CCN(c2nccc(-c3cnn4ncccc34)n2)C1 | binding | – | 1 µM | 91%
O=C(NCCCN1CCOCC1)c1ccc(Nc2nccc(-c3cc4ccccc4s3)n2)cc1 | binding | competition with immobilised ligand | 1 µM | 39%
COc1cnc(Nc2cccc(S(N)(=O)=O)c2)nc1N1CCN(c2ccccc2)CC1 | binding | competition with immobilised ligand | 1 µM | 100%
O=C(NCCCN1CCOCC1)c1ccc(Nc2ncc(Cl)c(-c3ccc(Cl)s3)n2)cc1 | binding | competition with immobilised ligand | 1 µM | 15%
O=C1NC(c2ccccn2)Sc2ccccc21 (stereo not shown) | cell-free assay | competition with immobilised ligand | 1 µM | 86%
Cc1cnn2ncc(-c3ccnc(N(C)C)n3)c2c1 | binding | – | 1 µM | 68%
Cc1cc(NC(=O)c2cccc(S(F)(F)(F)(F)F)c2)cc(-n2ccn3nc(-c4cccnc4)cc23)c1 | cell-free assay | competition with immobilised ligand | 1 µM | 88.8%
CN(c1nccc(-c2cnn3ncccc23)n1)C1CC1 | binding | – | 1 µM | 100%
O=C(O)c1cc(-c2ccc(C3CCNCC3)cc2)c2ccc(-c3ccc(C(F)(F)F)cc3)cc2c1 | cell-free assay | competition with immobilised ligand | 1 µM | 100%
COc1ccnn2ncc(-c3ccnc(N(C)C)n3)c12 | binding | – | 1 µM | 80%
O=C(Nc1ccc(Oc2ccc(F)cc2)cc1)N1CCc2ncccc2[C@H]1c1ccc(F)cc1 | cell-free assay | competition with immobilised ligand | 1 µM | 92%
O=C(Nc1c[nH]nc1C(=O)NC1CCNCC1)c1cc(F)cc(F)c1 | binding | competition with immobilised ligand | 1 µM | 41%
O=C(N[C@H]1CCCCC/C=C\C2C[C@@]2(C(=O)O)NC(=O)[C@@H]2C[C@@H](Oc3ccncc3)CN2C1=O)OC1CCCC1 (stereo partly shown) | binding | competition with immobilised ligand | 1 µM | 100%
CN(C)c1nccc(-c2cnn3ncccc23)n1 | binding | – | 1 µM | 51%
CCCCN(CCCC)C(=O)CN1C[C@@H](c2cc(OC)c3c(c2)OCO3)[C@H](C(=O)O)[C@H]1CC(C)(C)CCC | cell-free assay | competition with immobilised ligand | 1 µM | 100%
c1cncc(-c2cccc(Nc3nccc(NC4CCCCC4)n3)c2)c1 | binding | competition with immobilised ligand | 10 µM | 57%
